According to ChEMBL document CHEMBL1129275, “Synthesis and in vitro and in vivo characteristics of an iodinated analogue of the beta-adrenoceptor antagonist carazolol” (J Med Chem, 1996):

How the values were obtained:
Settings in all cases: in vivo
Oryctolagus cuniculus [1] = test: Biodistribution pattern of [123I]- ligand was evaluated in intestine of anesthetized rabbit after Intravenous injection of 50 uCi after 2 hr; type: ADME, organism-based
How it was run: (§1)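 Male New Zealand white rabbits, 2.5–3.5 kg, anesthetized with 5 mg/kg xylazine plus 30 mg/kg ketamine im. Each received 50 uCi radioligand (specific activity > 5000 Ci/mmol) iv via ear vein. Animals were killed with 200 mg/kg pentobarbital im at the set time. Blood was drawn by intracardiac puncture and organs weighed. Gamma counting was decay-corrected, expressed as %ID x kg body weight/g tissue, mean ± SEM, n = 3/time point.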

Oryctolagus cuniculus [2] = test: Biodistribution pattern of [123I]- ligand was evaluated in left atrial muscle of anesthetized rabbit after Intravenous injection of 50 uCi after 2 hr; type: ADME, organism-based, Muscle tissue; how it was run: as §1
Oryctolagus cuniculus [3] = test: Biodistribution pattern of [123I]- ligand was evaluated in left ventricular muscle of anesthetized rabbit after Intravenous injection of 50 uCi after 2 hr; type: ADME, organism-based, Muscle tissue; how it was run: as §1
Oryctolagus cuniculus [4] = test: Biodistribution pattern of [123I]- ligand was evaluated in right atrial muscle of anesthetized rabbit after Intravenous injection of 50 uCi after 2 hr; type: ADME, organism-based, Muscle tissue
How it was run: (§2)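 Male New Zealand white rabbits (2.5–3.5 kg), anesthetized with xylazine 5 mg/kg plus ketamine 30 mg/kg im, given 50 µCi radioligand (specific activity >5000 Ci/mmol) iv via ear vein. Euthanized at set times by pentobarbital 200 mg/kg im, n = 3/time point. Organs removed and weighed, gamma-counted, decay/weight corrected; expressed as % ID x kg body weight/g tissue, mean ± SEM.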

Oryctolagus cuniculus [5] = test: Biodistribution pattern of [123I]- ligand was evaluated in right ventricular muscle of anesthetized rabbit after Intravenous injection of 50 uCi after 2 hr; type: ADME, organism-based, Muscle tissue; how it was run: as §2
Oryctolagus cuniculus [6] = test: Cerebral biodistribution pattern of [123I]- ligand was evaluated in striatum of anesthetized rabbit after Intravenous injection of 50 uCi after 2 hr; type: ADME, organism-based; how it was run: as §2
Oryctolagus cuniculus [7] = test: Cerebral biodistribution pattern of [123I]- ligand was evaluated in thalamus of anesthetized rabbit after Intravenous injection of 50 uCi after 2 hr; type: ADME, organism-based; how it was run: as §2
Oryctolagus cuniculus [8] = test: Biodistribution pattern of [123I]- ligand was evaluated in muscle of anesthetized rabbit after Intravenous injection of 50 uCi after 2 hr; type: ADME, organism-based, Muscle tissue; how it was run: as §1
Oryctolagus cuniculus [9] = test: Cerebral biodistribution pattern of [123I]- ligand was evaluated in frontal cortex of anesthetized rabbit after Intravenous injection of 50 uCi after 2 hr; type: ADME, organism-based; how it was run: as §2
Oryctolagus cuniculus [10] = test: Cerebral biodistribution pattern of [123I]- ligand was evaluated in hypothalamus of anesthetized rabbit after Intravenous injection of 50 uCi after 2 hr; type: ADME, organism-based; how it was run: as §2
Oryctolagus cuniculus [11] = test: […] biodistribution pattern of [123I]- ligand was evaluated in kidney of anesthetized rabbit after Intravenous injection of 50 uCi after 2 hr; type: ADME, organism-based; how it was run: as §2
Oryctolagus cuniculus [12] = test: Cerebral biodistribution pattern of [123I]- ligand was evaluated in pituitary gland of anesthetized rabbit after Intravenous injection of 50 uCi after 2 hr; type: ADME, organism-based; how it was run: as §2
Oryctolagus cuniculus [13] = test: Biodistribution pattern of [123I]- ligand was evaluated in blood of anesthetized rabbit after Intravenous injection of 50 uCi after 2 hr; type: ADME, organism-based; how it was run: as §1
Oryctolagus cuniculus [14] = test: Biodistribution pattern of [123I]- ligand was evaluated in fat of anesthetized rabbit after Intravenous injection of 50 uCi after 2 hr; type: ADME, organism-based, Adipose tissue; how it was run: as §1
Oryctolagus cuniculus [15] = test: Biodistribution pattern of [123I]- ligand was evaluated in spleen of anesthetized rabbit after Intravenous injection of 50 uCi after 2 hr; type: ADME, organism-based; how it was run: as §2
Oryctolagus cuniculus [16] = test: Biodistribution pattern of [123I]- ligand was evaluated in liver of anesthetized rabbit after Intravenous injection of 50 uCi after 2 hr; type: ADME, organism-based; how it was run: as §1
Oryctolagus cuniculus [17] = test: Biodistribution pattern of [123I]- ligand was evaluated in lung of anesthetized rabbit after Intravenous injection of 50 uCi after 2 hr; type: ADME, organism-based; how it was run: as §1
Oryctolagus cuniculus [18] = test: Cerebral biodistribution pattern of [123I]- ligand was evaluated in cerebellum of anesthetized rabbit after Intravenous injection of 50 uCi after 2 hr; type: ADME, organism-based; how it was run: as §2

| SMILES | ID x kg of body weight/g of tissue (Oryctolagus cuniculus [1]) [%] | ID x kg of body weight/g of tissue (Oryctolagus cuniculus [2]) [%] | ID x kg of body weight/g of tissue (Oryctolagus cuniculus [3]) [%] | ID x kg of body weight/g of tissue (Oryctolagus cuniculus [4]) [%] | ID x kg of body weight/g of tissue (Oryctolagus cuniculus [5]) [%] | ID x kg of body weight/g of tissue (Oryctolagus cuniculus [6]) [%] | ID x kg of body weight/g of tissue (Oryctolagus cuniculus [7]) [%] | ID x kg of body weight/g of tissue (Oryctolagus cuniculus [8]) [%] | ID x kg of body weight/g of tissue (Oryctolagus cuniculus [9]) [%] | ID x kg of body weight/g of tissue (Oryctolagus cuniculus [10]) [%] | ID x kg of body weight/g of tissue (Oryctolagus cuniculus [11]) [%] | ID x kg of body weight/g of tissue (Oryctolagus cuniculus [12]) [%] | ID x kg of body weight/g of tissue (Oryctolagus cuniculus [13]) [%] | ID x kg of body weight/g of tissue (Oryctolagus cuniculus [14]) [%] | ID x kg of body weight/g of tissue (Oryctolagus cuniculus [15]) [%] | ID x kg of body weight/g of tissue (Oryctolagus cuniculus [16]) [%] | ID x kg of body weight/g of tissue (Oryctolagus cuniculus [17]) [%] | ID x kg of body weight/g of tissue (Oryctolagus cuniculus [18]) [%] |
| --- | --- | --- | --- | --- | --- | --- | --- | --- | --- | --- | --- | --- | --- | --- | --- | --- | --- | --- |
| CC(C)(C)NCC(O)COc1cccc2[nH]c(=O)[nH]c12 (stereo not given) [CGP-12177] | 0.46 | < 0.05 | < 0.08 | < 0.05 | < 0.08 | 0.08 | 0.06 | < 0.03 | 0.1 | 0.06 | 0.09 | 0.07 | 0.01 | 0.04 | 0.12 | 0.1 | < 0.8 | 0.17 |
| CC(C)NCC(O)COc1cccc2ccccc12 (stereo not given) [PROPRANOLOL] | 0.29 | < 0.07 | < 0.09 | < 0.07 | < 0.09 | < 0.04 | 0.04 | < 0.03 | < 0.05 | 0.04 | 0.1 | 0.06 | 0.01 | 0.04 | 0.1 | 0.1 | – | < 0.04 |
